Test results published in PubChem BioAssay AID493196 (Broad Institute, 2011).
Records with an inconclusive call do not appear. Active and inactive are the calls of the source.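 How the source made its calls: active means every repeat test active, with falling signal and half-maximal dose at most ten times the top dose; inconclusive means repeat tests disagree, or a weak flat or poor fit; inactive means all tests inactive, including signal shifting the wrong way.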

System: not listed separately
Experiment: HMLE_sh_eGFP viability loss – cell-based, luminescence, dry powder, set 3, counter-screen for breast cancer stem cell project, dose response (AID 493196)
Details: HMLE_sh_eGFP viability, CellTiter-Glo luminescence, 72 h; at 19.5 µM (top of the series)
Outline: (§1)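 System: HMLE_sh_eGFP breast epithelial cells carrying eGFP-targeting shRNA | Quantity: 2000 cells/well | Measured by: CellTiter-Glo luminescence | Controls: DMSO neutral control, 160 µM puromycin positive control | Schedule: ≥4 h attachment, ~70–74 h exposure, 37 °C, 5% CO2 | Doses: 100 nL compound pinned into each well | Medium: Serum-free CSC screening medium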
With `O=C(c1ccccc1)c1coc2ccc(O)c(Br)c12` the activity change, negative = cytotoxic was 1.2% (inactive).

System: HMLE_sh_eGFP viability, CellTiter-Glo luminescence, 72 h
Experiment: as above
Details: not given
Outline: as §1
Molecule `Nc1cc(Cl)ccc1Oc1ccc2ccccc2c1` has an AC50 of 9.73 µM.
`CC(=O)c1cccc(NS(=O)(=O)c2cc(-c3cnc(C4CC4)o3)ccc2C)c1` showed an AC50 of 2.67 µM.
For `CN(c1ccccc1)S(=O)(=O)c1ccc(-c2ccccc2)cc1`, the AC50 was 14.4 µM.
Work on `Cc1onc(-c2ccccc2)c1C(=O)Nc1sc2c(c1C#N)CCC(C)C2` (stereo not drawn) yielded an AC50 of 6.9 µM.
With `COC(=O)c1c(NC(=O)c2ccccc2)sc2c1CC(C)(C)OC2` the AC50 was 13.4 µM.
With `O=C1NC(=Nc2ccc(Cl)cc2)SC1Cc1cccc(Cl)c1Cl` (stereo not drawn) the AC50 was 14.5 µM.
For `CCCCCCc1cc2cc(S(=O)(=O)c3ccc(Cl)cc3)c(=O)oc2cc1O`, the AC50 was 0.965 µM.
With `O=C(Nc1ccccc1N1CCCC1)c1cccc(-c2cc3ccccc3oc2=O)c1` the AC50 was 7.97 µM.
Work on `CCN1C(=O)/C(=C\N2CCN(c3cccc(Cl)c3)CC2)SC1=S` yielded an AC50 of 11.8 µM.
`CC(C)(C)c1ccc2c(c1)OC(C(=O)NN=Cc1ccc[nH]1)CO2` (mixture of isomers) gave an AC50 of 19.6 µM.
For `Cc1ccc2nc(NC(=O)c3cccc(-c4cc5ccccc5oc4=O)c3)sc2c1`, the AC50 was 1.85 µM.
Work on `C/C(=N\NC(=O)c1cc(-c2cccc([N+](=O)[O-])c2)n[nH]1)c1ccccc1O` yielded an AC50 of 3.52 µM.
